Converted amounts (≈) assume the structure as drawn. The source made the active and inactive calls. The calls are words filed in the database; no cut-off is given here.
Columns and labels:
Oxytocin receptor [1] = molecular target: T1, Oxytocin receptor (Homo sapiens, UniProt P30559); assay: Displacement of [3H]-AVP from human oxytocin receptor expressed in CHO cells after 30 mins; format: cell-based
T1 sequence (P30559 whole entry): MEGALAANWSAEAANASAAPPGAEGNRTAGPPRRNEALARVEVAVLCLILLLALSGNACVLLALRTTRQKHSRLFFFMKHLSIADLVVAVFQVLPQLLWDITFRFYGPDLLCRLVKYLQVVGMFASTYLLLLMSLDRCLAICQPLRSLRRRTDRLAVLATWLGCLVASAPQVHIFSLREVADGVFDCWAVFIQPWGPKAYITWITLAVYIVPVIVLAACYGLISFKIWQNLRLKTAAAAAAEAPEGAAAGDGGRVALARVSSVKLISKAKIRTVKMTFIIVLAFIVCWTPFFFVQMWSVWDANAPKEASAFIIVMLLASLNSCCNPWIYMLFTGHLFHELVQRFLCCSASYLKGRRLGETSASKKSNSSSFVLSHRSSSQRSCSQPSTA

[2] = molecular target: T2, Oxytocin receptor (Homo sapiens) (UniProt P30559); assay: Displacement of [3H]-AVP from human oxytocin receptor expressed in CHO cells at 10 uM after 30 mins; format: cell-based
T2 sequence (whole entry): T1 sequence (P30559 whole entry)
Method in brief: (§1)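 Human OTR, V1aR or V1bR membranes from CHO cells, [3H]-AVP displacement with compound at a single 10 μM concentration, 30 min at 30 °C in Tris-HCl pH 7.4/MgCl2/BSA buffer.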

[3] = molecular target: T3, Vasopressin V1b receptor (Homo sapiens) (UniProt P47901); assay: Displacement of [3H]-AVP from human vasopressin V1b receptor expressed in CHO cells at 10 uM after 30 mins; format: cell-based; method in brief: as §1
T3 sequence (whole entry): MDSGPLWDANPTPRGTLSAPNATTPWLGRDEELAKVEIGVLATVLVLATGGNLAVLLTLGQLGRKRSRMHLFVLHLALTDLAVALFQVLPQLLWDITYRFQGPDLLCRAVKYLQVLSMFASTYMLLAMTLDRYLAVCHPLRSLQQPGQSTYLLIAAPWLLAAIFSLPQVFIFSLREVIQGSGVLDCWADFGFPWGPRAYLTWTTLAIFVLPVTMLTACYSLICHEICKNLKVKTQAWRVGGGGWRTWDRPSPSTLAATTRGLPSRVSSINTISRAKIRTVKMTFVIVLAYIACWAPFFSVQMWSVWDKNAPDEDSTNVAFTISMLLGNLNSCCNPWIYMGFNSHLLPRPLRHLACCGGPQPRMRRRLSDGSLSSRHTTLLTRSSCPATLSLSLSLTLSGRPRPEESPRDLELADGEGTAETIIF

Vasopressin V1b receptor = molecular target: T4, Vasopressin V1b receptor (Homo sapiens, UniProt P47901); assay: Displacement of [3H]-AVP from human vasopressin V1b receptor expressed in CHO cells after 30 mins; format: cell-based
T4 sequence (P47901 whole entry): T3 sequence (whole entry)

Vasopressin V1a receptor [4] = molecular target: T5, Vasopressin V1a receptor (Homo sapiens, UniProt P37288); assay: Displacement of [3H]-AVP from human vasopressin V1a receptor expressed in CHO cells at 10 uM after 30 mins; format: cell-based; method in brief: as §1
Target sequence in this assay (P37288 whole entry, looked up): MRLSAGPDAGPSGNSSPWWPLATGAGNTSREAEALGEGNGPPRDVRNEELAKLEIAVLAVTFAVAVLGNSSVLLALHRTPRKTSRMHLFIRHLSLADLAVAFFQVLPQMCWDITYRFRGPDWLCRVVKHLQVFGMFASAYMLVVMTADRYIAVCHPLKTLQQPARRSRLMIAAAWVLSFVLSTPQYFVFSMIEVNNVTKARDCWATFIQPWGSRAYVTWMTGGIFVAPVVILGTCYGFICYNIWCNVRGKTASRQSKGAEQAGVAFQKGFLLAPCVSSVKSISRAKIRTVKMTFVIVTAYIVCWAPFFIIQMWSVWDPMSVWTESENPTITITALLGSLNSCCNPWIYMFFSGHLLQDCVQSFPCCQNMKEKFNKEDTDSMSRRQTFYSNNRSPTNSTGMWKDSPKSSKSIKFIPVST

Vasopressin V1a receptor [5] = molecular target: T5, Vasopressin V1a receptor; assay: Displacement of [3H]-AVP from human vasopressin V1a receptor expressed in CHO cells after 30 mins; format: cell-based
Target sequence in this assay (P37288 whole entry): as the sequence (P37288 whole entry, looked up) above

Vasopressin V2 receptor [6] = molecular target: T6, Vasopressin V2 receptor (Homo sapiens, UniProt P30518); assay: Antagonist activity at human vasopressin V2 receptor expressed in CHO cells assessed as inhibition of AVP-induced cAMP accumulation after 30 mins by TR-FRET based HTRF assay; format: functional, cell-based
T6 sequence (P30518 whole entry): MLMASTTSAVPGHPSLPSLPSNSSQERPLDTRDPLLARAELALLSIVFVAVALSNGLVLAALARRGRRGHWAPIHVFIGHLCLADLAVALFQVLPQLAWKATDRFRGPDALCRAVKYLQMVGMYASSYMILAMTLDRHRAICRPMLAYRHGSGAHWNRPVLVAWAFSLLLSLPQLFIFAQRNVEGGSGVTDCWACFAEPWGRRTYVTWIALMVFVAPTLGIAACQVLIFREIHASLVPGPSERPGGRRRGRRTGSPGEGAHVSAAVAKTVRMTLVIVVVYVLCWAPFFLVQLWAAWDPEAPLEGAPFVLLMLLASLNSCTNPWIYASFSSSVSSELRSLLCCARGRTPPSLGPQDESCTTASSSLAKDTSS
Method in brief: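 CHO cells stably expressing human V2R, 5 × 10^3 per well on polyornithine, used 24 h after seeding. Incubated 30 min at 37 °C with compound (10−12 to 10−5 M) plus phosphodiesterase inhibitor RO 201724 0.1 mM. Antagonist mode run with 1 nM AVP. Cells lysed and cAMP read by HTRF (TR-FRET). Kact/Kinact from three independent experiments in triplicate, mean ± SEM.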

Vasopressin V2 receptor [7] = molecular target: T6, Vasopressin V2 receptor; assay: Agonist activity at human vasopressin V2 receptor expressed in CHO cells assessed as cAMP accumulation after 30 mins by TR-FRET based HTRF assay; format: functional, cell-based
Method in brief: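 CHO cells stably expressing human V2R, 5 × 10^3 per well on polyornithine, used 24 h after seeding. Cells lysed and cAMP read by HTRF (TR-FRET). Kact/Kinact from three independent experiments in triplicate, mean ± SEM.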

[8] = Solubility of the compound in HEPES buffer at pH 7.4 after 24 hrs; format: physicochemical
Method in brief: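 Solubility measured in pH 7.4 HEPES buffer after 24 h incubation at 22 °C.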

Vasopressin V2 receptor [9] = molecular target: T6, Vasopressin V2 receptor; assay: Displacement of [3H]-AVP from human vasopressin V2 receptor expressed in CHO cells after 30 mins; format: cell-based
Vasopressin V2 receptor [10] = molecular target: T6, Vasopressin V2 receptor; assay: Binding affinity to SNAP-tagged vasopressin V2 receptor expressed in HEK293 cells after 1 hr by TR-FRET assay; format: cell-based
Method in brief: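 HEK 293T cells electroporated with SNAP-tag–V2R and grown 48 h. Receptor labeled 1 h at 37 °C with SNAP-Lumi4-Tb (100 nM) or SNAP-RED (300 nM), then washed. Rising fluorescent-ligand concentrations added and incubated overnight at 4 °C. TR-FRET read with excitation 340 nm, emission 620/665 nm. Nonspecific binding taken with 10 μM unlabeled ligand. Kd from saturation, three experiments in triplicate.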

Homo sapiens = species on record: Homo sapiens; assay: Selectivity ratio of Ki for human oxytocin receptor to Ki for human vasopressin V2 receptor
Oxytocin receptor [11] = molecular target: T1, Oxytocin receptor; assay: Binding affinity to oxytocin receptor
Method in brief: (§2)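 Membranes (5 μg protein) from CHO cells stably expressing human V2R, V1aR, V1bR or OTR. Incubated 30 min at 30 °C in 50 mM Tris-HCl pH 7.4, 5 mM MgCl2, 1 mg/mL BSA with [3H]-AVP (1−2 nM) and competitor from 100 pM to 100 μM. Nonspecific binding with 10 μM AVP. GF/C filtration; Ki by nonlinear least-squares regression. Triplicate, at least three membrane batches.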

Vasopressin V1a receptor [12] = molecular target: T5, Vasopressin V1a receptor; assay: Binding affinity to vasopressin V1a receptor; method in brief: as §2
Target sequence in this assay (P37288 whole entry): as the sequence (P37288 whole entry, looked up) above

Row | SMILES | Ki (Oxytocin receptor [1]) | inhibition [2] | inhibition [3] | Ki (Vasopressin V1b receptor) | inhibition (Vasopressin V1a receptor [4]) | Ki (Vasopressin V1a receptor [5]) | Kb (Vasopressin V2 receptor [6]) | inhibition (Vasopressin V2 receptor [6]) | Activity (Vasopressin V2 receptor [7]) | solubility at 24 h [8] | Ki (Vasopressin V2 receptor [9]) | Kd (Vasopressin V2 receptor [10]) | Ratio Ki (Homo sapiens) | Ki (Oxytocin receptor [11]) | Ki (Vasopressin V1a receptor [12])
1 | CCN(CC)c1ccc2c(-c3ccc(S(=O)(=O)NCCOCCOCCOCCn4cc(CNC(=O)CCC(=O)NC5CCCN(C(=O)c6ccc(NC(=O)c7ccccc7-c7ccccc7)cc6)c6ccccc65)nn4)cc3S(=O)(=O)[O-])c3ccc(=[N+](CC)CC)cc-3oc2c1 (centres undefined) | > 10000 nM | < 50% | < 50% | > 10000 nM | < 50% | > 10000 nM | 1.96 nM | Dose-dependent effect | inactive | 2.1 µM (≈ 2.85 µg/mL) | 4 nM | – | – | – | –
2 | CCN(CC)c1ccc2c(-c3ccc(S(=O)(=O)NCCOCCOCCOCCn4cc(CNC(=O)CCC(=O)NC5CCCN(C(=O)c6ccc(NC(=O)c7ccccc7C)cc6)c6ccccc65)nn4)cc3S(=O)(=O)[O-])c3ccc(=[N+](CC)CC)cc-3oc2c1 (centres undefined) | 495 nM | – | < 50% | > 10000 nM | < 50% | > 10000 nM | 16.7 nM | Dose-dependent effect | inactive | 3.4 µM (≈ 4.4 µg/mL) | 54.3 nM | – | – | – | –
3 | CCN1/C(=C/C=C/C=C/C2=[N+](CC)c3ccc(S(=O)(=O)[O-])cc3C2(C)C)C(C)(CCCC(=O)NCCOCCOCCOCCn2cc(CNC(=O)CCC(=O)NC3CCCN(C(=O)c4ccc(NC(=O)c5ccccc5-c5ccccc5)cc4)c4ccccc43)nn2)c2cc(S(=O)(=O)O)ccc21 (centres undefined) | 808 nM | – | < 50% | > 10000 nM | – | 1750 nM | 0.1 nM | Dose-dependent effect | inactive | – | 9.02 nM | 2.33 nM | – | – | –
4 | O=C(CCC(=O)NC1CCCN(C(=O)c2ccc(NC(=O)c3ccccc3-c3ccccc3)cc2)c2ccccc21)NCc1cn(CCOCCOCCOCCNC(=S)Nc2ccc(-c3c4ccc(=O)cc-4oc4cc(O)ccc34)c(C(=O)O)c2)nn1 (centres undefined) | 665 nM | – | < 50% | > 10000 nM | < 50% | > 10000 nM | 0.78 nM | Dose-dependent effect | inactive | – | 26.1 nM | 11.1 nM | 25 | – | –
5 | CCN(CC)c1ccc2c(-c3ccc(S(=O)(=O)[O-])cc3S(=O)(=O)NCCOCCOCCOCCn3cc(CNC(=O)CCC(=O)NC4CCCN(C(=O)c5ccc(NC(=O)c6ccccc6C)cc5)c5ccccc54)nn3)c3ccc(=[N+](CC)CC)cc-3oc2c1 (centres undefined) | 307 nM | – | < 50% | > 10000 nM | < 50% | > 10000 nM | 164 nM | Dose-dependent effect | inactive | – | 188 nM | – | – | – | –
6 | CCN(CC)c1ccc2c(-c3ccc(S(=O)(=O)[O-])cc3S(=O)(=O)NCCOCCOCCOCCn3cc(CNC(=O)CCC(=O)NC4CCCN(C(=O)c5ccc(NC(=O)c6ccccc6-c6ccccc6)cc5)c5ccccc54)nn3)c3ccc(=[N+](CC)CC)cc-3oc2c1 (centres undefined) | > 10000 nM | < 50% | < 50% | > 10000 nM | < 50% | > 10000 nM | 2.12 nM | Dose-dependent effect | inactive | – | 14.1 nM | – | – | – | –
7 | Cc1ccccc1C(=O)Nc1ccc(C(=O)N2CCCC(N(C)C)c3ccccc32)cc1 (centres undefined) [MOZAVAPTAN] | – | – | – | – | – | – | – | Dose-dependent effect | inactive | – | – | – | – | 660 nM | 195 nM
8 | CCN1/C(=C/C=C/C=C/C2=[N+](CC)c3ccc(S(=O)(=O)[O-])cc3C2(C)C)C(C)(CCCC(=O)NCCOCCOCCOCCOCCOCCOCCn2cc(CNC(=O)CCC(=O)NC3CCCN(C(=O)c4ccc(NC(=O)c5ccccc5-c5ccccc5)cc4)c4ccccc43)nn2)c2cc(S(=O)(=O)O)ccc21 (centres undefined) | – | – | – | – | – | – | 0.54 nM | Dose-dependent effect | inactive | – | 14.2 nM | 2.53 nM | – | – | –

Second part, the compound after the results:

Row | Ki (Oxytocin receptor [1]) | inhibition [2] | inhibition [3] | Ki (Vasopressin V1b receptor) | inhibition (Vasopressin V1a receptor [4]) | Ki (Vasopressin V1a receptor [5]) | Kb (Vasopressin V2 receptor [6]) | inhibition (Vasopressin V2 receptor [6]) | Activity (Vasopressin V2 receptor [7]) | solubility at 24 h [8] | Ki (Vasopressin V2 receptor [9]) | Kd (Vasopressin V2 receptor [10]) | Ratio Ki (Homo sapiens) | Ki (Oxytocin receptor [11]) | Ki (Vasopressin V1a receptor [12]) | SMILES
9 | – | – | – | – | – | – | 0.66 nM | Dose-dependent effect | inactive | 3.1 µM (≈ 3.41 µg/mL) | 7.6 nM | – | – | – | – | CCN(CC)c1ccc2c(-c3ccc(S(=O)(=O)NCCCCC(=O)NC4CCCN(C(=O)c5ccc(NC(=O)c6ccccc6-c6ccccc6)cc5)c5ccccc54)cc3S(=O)(=O)[O-])c3ccc(=[N+](CC)CC)cc-3oc2c1 (centres undefined)
10 | – | – | – | – | – | – | 3.8 nM | Dose-dependent effect | inactive | 2.1 µM (≈ 2.1 µg/mL) | 25.3 nM | – | – | – | – | CCN(CC)c1ccc2c(-c3ccc(S(=O)(=O)NC4CCCN(C(=O)c5ccc(NC(=O)c6ccccc6-c6ccccc6)cc5)c5ccccc54)cc3S(=O)(=O)[O-])c3ccc(=[N+](CC)CC)cc-3oc2c1 (centres undefined)
11 | – | – | – | – | – | – | 8.91 nM | Dose-dependent effect | inactive | 6.2 µM (≈ 7.47 µg/mL) | 16.8 nM | – | – | – | – | CCN(CC)c1ccc2c(-c3ccc(S(=O)(=O)NCCOCCOCCOCCC(=O)NC4CCCN(C(=O)c5ccc(NC(=O)c6ccccc6-c6ccccc6)cc5)c5ccccc54)cc3S(=O)(=O)[O-])c3ccc(=[N+](CC)CC)cc-3oc2c1 (centres undefined)
12 | – | – | – | – | – | – | 2.03 nM | Dose-dependent effect | inactive | 3.7 µM (≈ 4.23 µg/mL) | 12.7 nM | – | – | – | – | CCN(CC)c1ccc2c(-c3ccc(S(=O)(=O)N4CCN(CCC(=O)NC5CCCN(C(=O)c6ccc(NC(=O)c7ccccc7-c7ccccc7)cc6)c6ccccc65)CC4)cc3S(=O)(=O)[O-])c3ccc(=[N+](CC)CC)cc-3oc2c1 (centres undefined)

Reference: ChEMBL document CHEMBL2169837 (J Med Chem, 2012)
